From ChEMBL document CHEMBL1142067, “Antiparasitic drug nitazoxanide inhibits the pyruvate oxidoreductases of Helicobacter pylori, selected anaerobic bacteria and parasites, and Campylobacter jejuni” (Antimicrob Agents Chemother, 2007)
Active and inactive are the calls of the source. The calls are words filed in the database; no cut-off is given here.

Columns and labels:
[1] = test system: Escherichia coli; test: Growth inhibition of Escherichia coli CC104 expressing rdxA after 16 hrs relative to Escherichia coli with pBSK; format: functional, organism-based
In short: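 E. coli CC104 carrying pGS950 (expresses H. pylori rdxA) or empty pBSK was grown in 2% glucose minimal (MinA) liquid medium with drug at 0, 5, 10 or 15 µg/ml. Turbidity at 660 nm was read at 16 h in triplicate cultures, normalized to the no-drug control, and expressed as percent growth inhibition (mean and standard deviation).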

[2] = test system: Trichomonas vaginalis; test: Activity of PFOR in Trichomonas vaginalis at anaerobic condition
In short: (§1)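 Cell-free extracts, high-speed supernatant after sonication (parasites: sonication or glass homogenizer). PFOR assayed anaerobically at 25°C in 100 mM potassium phosphate pH 7.4 with 10 mM pyruvate, 0.18 mM CoA, 1 mM MgCl2 and 5 µM TPP. Acceptor was 5 mM benzyl viologen (546 nm) or NTZ (decrease at 418 nm). Enzyme added last. Triplicate means, per mg Bradford protein.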

[3] = biological target: T1, Pyruvate-flavodoxin oxidoreductase (Clostridium perfringens (strain SM101 / Type A)) (UniProt Q0SRB6); test: Activity of PFOR in Clostridium perfringens at anaerobic condition; in short: as §1
T1 sequence (whole entry): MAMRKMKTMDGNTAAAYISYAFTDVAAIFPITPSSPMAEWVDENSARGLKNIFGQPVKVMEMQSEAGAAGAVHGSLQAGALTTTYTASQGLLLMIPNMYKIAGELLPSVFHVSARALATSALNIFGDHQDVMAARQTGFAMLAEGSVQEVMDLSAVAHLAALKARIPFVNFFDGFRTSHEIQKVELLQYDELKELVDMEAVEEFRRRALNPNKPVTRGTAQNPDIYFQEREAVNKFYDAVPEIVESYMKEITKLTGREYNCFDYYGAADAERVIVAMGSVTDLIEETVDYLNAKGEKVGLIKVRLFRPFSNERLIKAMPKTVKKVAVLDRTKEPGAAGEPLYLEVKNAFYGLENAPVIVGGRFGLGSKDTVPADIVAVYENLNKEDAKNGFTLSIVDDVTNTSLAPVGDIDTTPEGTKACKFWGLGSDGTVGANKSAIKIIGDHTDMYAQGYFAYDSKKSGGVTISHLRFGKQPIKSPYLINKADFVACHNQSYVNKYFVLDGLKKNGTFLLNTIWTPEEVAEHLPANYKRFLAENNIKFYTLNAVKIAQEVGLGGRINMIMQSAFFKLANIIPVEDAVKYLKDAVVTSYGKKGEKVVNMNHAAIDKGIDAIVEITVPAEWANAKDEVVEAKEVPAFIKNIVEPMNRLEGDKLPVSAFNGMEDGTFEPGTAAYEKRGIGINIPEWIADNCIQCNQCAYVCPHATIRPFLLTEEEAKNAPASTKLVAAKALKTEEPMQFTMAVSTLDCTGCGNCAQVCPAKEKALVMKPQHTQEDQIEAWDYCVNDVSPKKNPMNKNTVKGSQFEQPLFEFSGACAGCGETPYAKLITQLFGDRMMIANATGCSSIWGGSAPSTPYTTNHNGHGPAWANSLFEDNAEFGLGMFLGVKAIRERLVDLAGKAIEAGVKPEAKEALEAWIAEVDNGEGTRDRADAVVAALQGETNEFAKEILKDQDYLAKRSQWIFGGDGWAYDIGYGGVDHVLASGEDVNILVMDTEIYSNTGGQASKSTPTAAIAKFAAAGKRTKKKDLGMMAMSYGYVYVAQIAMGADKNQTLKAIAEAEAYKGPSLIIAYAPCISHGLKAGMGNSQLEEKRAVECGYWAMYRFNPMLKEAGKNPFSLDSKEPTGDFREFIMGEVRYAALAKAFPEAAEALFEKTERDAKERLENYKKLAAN

[4] = biological target: T2, Pyruvate-flavodoxin oxidoreductase (Campylobacter jejuni subsp. jejuni) (UniProt Q0P8E1); test: Activity of PFOR in Campylobacter jejuni at anaerobic condition; in short: as §1
T2 sequence (whole entry): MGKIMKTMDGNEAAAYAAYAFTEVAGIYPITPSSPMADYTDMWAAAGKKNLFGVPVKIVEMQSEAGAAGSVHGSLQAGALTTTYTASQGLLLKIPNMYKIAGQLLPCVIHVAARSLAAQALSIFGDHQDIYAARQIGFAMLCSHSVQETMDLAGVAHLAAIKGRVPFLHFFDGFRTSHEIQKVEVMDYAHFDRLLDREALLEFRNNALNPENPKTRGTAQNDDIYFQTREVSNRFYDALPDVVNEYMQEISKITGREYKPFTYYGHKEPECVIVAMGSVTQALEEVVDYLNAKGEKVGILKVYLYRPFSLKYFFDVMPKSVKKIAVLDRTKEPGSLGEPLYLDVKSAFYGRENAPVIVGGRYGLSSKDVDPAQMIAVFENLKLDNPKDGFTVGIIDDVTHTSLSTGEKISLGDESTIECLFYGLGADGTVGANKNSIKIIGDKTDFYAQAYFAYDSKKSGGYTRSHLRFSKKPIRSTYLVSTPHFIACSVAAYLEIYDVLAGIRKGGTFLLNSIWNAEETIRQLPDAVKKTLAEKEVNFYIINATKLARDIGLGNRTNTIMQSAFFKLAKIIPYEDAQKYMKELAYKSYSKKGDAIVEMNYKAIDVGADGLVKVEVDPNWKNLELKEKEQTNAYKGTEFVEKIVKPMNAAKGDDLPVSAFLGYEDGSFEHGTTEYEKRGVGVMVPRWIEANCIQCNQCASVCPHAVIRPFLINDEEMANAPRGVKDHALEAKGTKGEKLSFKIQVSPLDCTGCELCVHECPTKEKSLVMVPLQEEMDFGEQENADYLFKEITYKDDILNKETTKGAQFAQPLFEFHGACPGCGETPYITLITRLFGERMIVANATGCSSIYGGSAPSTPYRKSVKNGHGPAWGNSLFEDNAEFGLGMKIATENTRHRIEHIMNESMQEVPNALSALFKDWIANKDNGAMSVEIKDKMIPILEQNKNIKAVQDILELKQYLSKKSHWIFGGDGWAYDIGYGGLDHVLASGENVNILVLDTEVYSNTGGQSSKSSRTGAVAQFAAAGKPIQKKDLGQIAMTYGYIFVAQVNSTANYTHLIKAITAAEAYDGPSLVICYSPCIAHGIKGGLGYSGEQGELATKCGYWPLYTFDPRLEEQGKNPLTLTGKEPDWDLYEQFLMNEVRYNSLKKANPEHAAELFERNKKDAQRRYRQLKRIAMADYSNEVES

[5] = test system: Giardia duodenalis; test: Activity of PFOR in Giardia intestinalis at anaerobic condition; in short: as §1
[6] = test system: Clostridioides difficile; test: Activity of PFOR in Clostridium difficile at anaerobic condition; in short: as §1
[7] = test system: Helicobacter pylori; test: Activity of PFOR in Helicobacter pylori at anaerobic condition; in short: as §1
[8] = test system: Entamoeba histolytica; test: Activity of PFOR in Entamoeba histolytica at anaerobic condition; in short: as §1
[9] = test system: Escherichia coli; test: Inhibition of Escherichia coli JVQ2 PDH at 20 uM
[10] = test system: Entamoeba histolytica; test: Inhibition of Entamoeba histolytica PFOR cloned in Escherichia coli assessed as [14C]pyruvate decarboxylation by BV assay
[11] = biological target: T3, Pyruvate-flavodoxin oxidoreductase (Campylobacter jejuni subsp. jejuni, UniProt Q0P8E1); test: Inhibition of PFOR Campylobacter jejuni
T3 sequence (Q0P8E1 whole entry): T2 sequence (whole entry)
In short: (§2)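 PFOR in extracts or partly purified enzyme, standard anaerobic assay at 25°C with excess benzyl viologen (5 mM). Initial velocities of BV reduction at 546 nm measured at each NTZ level (0 to 264 µM). Plotted as 1/V against inhibitor concentration to derive Ki. Triplicate.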

[12] = Inhibition of PFOR Entamoeba histolytica; in short: as §2
[13] = test system: Escherichia coli; test: Growth inhibition of Escherichia coli pBSK after 16 hrs; format: functional
In short: (§3)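 E. coli CC104 carrying pGS950 (H. pylori rdxA) or empty pBSK, grown in 2% glucose MinA liquid medium with drug at 0, 5, 10 or 15 µg/ml. Turbidity at 660 nm read at 16 h in triplicate and expressed as a percentage of the no-drug control.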

[14] = Inhibition of PFOR Trichomonas vaginalis; in short: as §2
[15] = test system: Escherichia coli; test: Growth inhibition of Escherichia coli; format: functional
[16] = test system: Escherichia coli; test: Growth inhibition of Escherichia coli CC104 expressing rdxA gene after 16 hrs; format: functional; in short: as §3
[17] = Inhibition of PFOR Helicobacter pylori; in short: as §2

| SMILES | Activity [1] | Activity [2] | Activity [3] | Activity [4] | Activity [5] | Activity [6] | Activity [7] | Activity [8] | inhibition [9] | Activity [10] | Ki [11] | Ki [12] | Inhibition [13] | Km [5] | Ki [14] | MIC [15] | Inhibition [16] | Ki [17] |
| --- | --- | --- | --- | --- | --- | --- | --- | --- | --- | --- | --- | --- | --- | --- | --- | --- | --- | --- |
| Cc1ncc([N+](=O)[O-])n1CCO | Active |  |  |  |  |  |  |  |  |  |  |  |  |  |  |  |  |  |
| c1ccc(C[n+]2ccc(-c3cc[n+](Cc4ccccc4)cc3)cc2)cc1 |  | 52.5 nmol/mg/min | 225 nmol/mg/min | 115 nmol/mg/min | 62.5 nmol/mg/min | 106 nmol/mg/min | 127 nmol/mg/min | 742 nmol/mg/min |  |  |  |  |  |  |  |  |  |  |
| CC(=O)Oc1ccccc1C(=O)Nc1ncc([N+](=O)[O-])s1 [NITAZOXANIDE] |  |  | 56.5 nmol/mg/min | 20 nmol/mg/min | 41.5 nmol/mg/min | 18.8 nmol/mg/min | 8.5 nmol/mg/min | 19 nmol/mg/min | 22% | Active | 10.5 µM | 10 µM | 35% | 44 µM | 2.2 µM | > 32 µg/mL | 35% | 4.5 µM |
